Assay results reported in ChEMBL document CHEMBL5120910, “Small-Molecule Gankyrin Inhibition as a Therapeutic Strategy for Breast and Lung Cancer” (J Med Chem, 2022).
The source made the active and inactive calls. The calls are words filed in the database; no cut-off is given here.

Experiments:
A549 = experiment: Antiproliferative activity against human A549 cells assessed as cell growth inhibition measured after 72 hrs by MTT assay; assay type: functional, cell-based; settings: A549, 72 h
Method in brief: (§1)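 Cells seeded at 2.5 × 10^4 cells/well, allowed 24 h before dosing, then exposed to increasing concentrations (0.5% DMSO final) for 72 h at 37 °C, 5% CO2. MTT added at 1 mg/mL final in complete media for 2 h, formazan dissolved in DMSO, absorbance read at 570 nm. 6–8 repeats per treatment; IC50 from concentration–response fit.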

MDA-MB-231 [1] = experiment: Antiproliferative activity against human MDA-MB-231 cells assessed as cell growth inhibition measured after 72 hrs by MTT assay; assay type: functional, cell-based; settings: MDA-MB-231, 72 h; method in brief: as §1
MDA-MB-231 [2] = experiment: Antitumor activity in human MDA-MB-231 cells cultured as 3D spheroids assessed as fold decrease in spheroid volume at 1 uM measured up to 15 days by inverted microscopic analysis; assay type: functional; settings: time <= 15 day
Method in brief: (§2)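 Spheroids formed from 2000 cells/well in ultra-low attachment U-bottom wells over 3 days, then given a single dose on day 3. Half the media was replenished every 3 days. Transmitted-light images were taken through day 15, and spheroid volume was computed from images and expressed as fold-difference. Mean ± SD, n = 8; unpaired t-test.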

[3] = Antiproliferative activity against human HuH-6 cells assessed as cell growth inhibition measured after 72 hrs by MTT assay; assay type: functional, cell-based; settings: HuH-6, 72 h; method in brief: as §1
MDA-MB-231 [4] = experiment: Antitumor activity against human MDA-MB-231 cells tumor spheroids assessed as increase in dead cells by measuring red fluorescence intensity at 1 to 2 uM measured at 15 days by EthD-III staining based fluorescence microscopic analysis; assay type: functional, cell-based; settings: dose 1-2 µM, time 15.0 day
Method in brief: (§3)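 Live/dead staining of 3D spheroids at day 15 after single-dose treatment: media replaced by kit reagent with calcein AM (live, green) and EthD-III (dead, red), 30 min in dark at room temperature, imaged at 4X by fluorescence microscopy. Mean ± SD, n = 4; unpaired Student's t-test.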

MDA-MB-231 [5] = experiment: Induction of cell cycle arrest in human MDA-MB-231 cells assessed as increase in cell accumulation at G0/G1 phase at 2 uM measured after 72 hrs by propidium iodide staining based flow cytometry analysis; assay type: functional
Method in brief: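 Cells in 10 cm dishes treated for 72 h (0.1% DMSO final; DMSO-only control). Harvested in cold PBS, fixed in 70% ethanol at −20 °C overnight, stained with PI for 40 min at 37 °C, then analysed by flow/imaging cytometry for G0/G1, S and G2/M fractions. Mean ± SD, n = 3.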

[6] = Metabolic stability in human liver microsomes assessed as compound remaining preincubated for 10 mins followed by NADPH addition measured after 60 mins by HPLC analysis; assay type: ADME, Microsome; settings: read-out: Stability
HuH-6 [7] = experiment: Inhibition of gankyrin-proteasome protein-protein interaction in human HuH-6 cells assessed as increase in Rb level at 0.12 to 1 uM measured after 48 hrs by Western blotting analysis; assay type: cell-based; settings: dose 0.12-1 µM
Method in brief: (§4)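 Cells in 10 cm dishes treated with varying concentrations (0.5% DMSO final) or DMSO only for 48 h. Lysed in RIPA with protease/phosphatase inhibitors on ice for 60 min. 15 μg protein resolved under reducing conditions, transferred to PVDF, and probed for p53, phospho-p53 S6/S15, Rb, gankyrin and cyclophilin. Detection by HRP-secondary ECL.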

MDA-MB-231 [8] = experiment: Antitumor activity in human MDA-MB-231 cells cultured as 3D spheroids assessed as fold decrease in spheroid volume at 2 uM measured up to 15 days by inverted microscopic analysis; assay type: functional; settings: time <= 15 day; method in brief: as §2
[9] = biological target: T1, 26S proteasome non-ATPase regulatory subunit 10 (Homo sapiens) (UniProt O75832); experiment: Binding affinity to gankyrin (unknown origin) assessed as change in melting temperature at 300 uM by SYPRO orange staining based thermal shift assay
T1 sequence (whole entry): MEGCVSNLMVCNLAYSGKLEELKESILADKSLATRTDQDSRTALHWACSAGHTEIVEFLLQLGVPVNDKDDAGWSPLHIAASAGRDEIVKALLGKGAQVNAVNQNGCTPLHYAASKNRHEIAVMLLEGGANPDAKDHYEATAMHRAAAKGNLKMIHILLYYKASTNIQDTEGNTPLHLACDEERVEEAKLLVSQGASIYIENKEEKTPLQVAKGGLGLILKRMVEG

MDA-MB-231 [10] = experiment: Inhibition of colony formation in human MDA-MB-231 cells at 2 uM incubated for 48 hrs followed by replacement of fresh media every alternative day measured after 7 days by crystal violet staining based clonogenic assay relative to control; values are per cent of control; settings: MDA-MB-231, 216 h
[11] = biological target: T1, 26S proteasome non-ATPase regulatory subunit 10 (Homo sapiens); experiment: Binding affinity to gankyrin in human MDA-MB-231 cells assessed as decrease in thermal stability at 2 uM incubated for 48 hrs followed by heat treatment at 50 to 65 degreeC by CETSA; assay type: cell-based
Method in brief: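 CETSA: cells treated with compound for 48 h, then heated across a temperature range. Soluble gankyrin was detected by western blot and melt curves were constructed. Mean ± SD, n = 3.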

HuH-6 [12] = experiment: Inhibition of gankyrin-proteasome protein-protein interaction in human HuH-6 cells assessed as increase in p53 level at 0.12 to 1 uM measured after 48 hrs by Western blotting analysis; assay type: cell-based; settings: dose 0.12-1 µM; method in brief: as §4
[13] = biological target: T1, 26S proteasome non-ATPase regulatory subunit 10 (Homo sapiens); experiment: Binding affinity to gankyrin (unknown origin) expressed in Escherichia coli BL21 (DE3) expression system assessed as decrease in thermal denaturation at 1.5 uM measured at 5 to 90 degreeC by circular dichroism spectropolarimeter analysis
Method in brief: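 Recombinant His-tagged gankyrin expressed in E. coli BL21(DE3) Codon+RIL (IPTG 1 mM, 25 °C, ~5 h) and purified by Ni2+-IMAC. Thermal denaturation followed by CD at 217 nm over 5–90 °C with compound at 1.5 μM.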

MDA-MB-231 [14] = experiment: Inhibition of gankyrin-proteasome protein-protein interaction in human MDA-MB-231 cells assessed as increase in Rb level at 0.25 to 2 uM measured after 48 hrs by Western blotting analysis; assay type: cell-based; settings: dose 0.25-2 µM; method in brief: as §4
MDA-MB-231 [15] = experiment: Induction of cell cycle arrest in human MDA-MB-231 cells at 2 uM measured after 72 hrs by propidium iodide staining based flow cytometry analysis
MDA-MB-231 [16] = experiment: Antitumor activity against human MDA-MB-231 cells tumor spheroids assessed as decrease in live cells by measuring green fluorescence intensity at 1 to 2 uM measured at 15 days by calcein AM staining based fluorescence microscopic analysis; assay type: functional, cell-based; settings: dose 1-2 µM, time 15.0 day; method in brief: as §3
[17] = Cytotoxicity against HEK293 cells assessed as cell growth inhibition measured after 72 hrs by MTT assay; assay type: toxicity, cell-based; settings: human; method in brief: as §1
MDA-MB-231 [18] = experiment: Antitumor activity against human MDA-MB-231 cells tumor spheroids assessed as increase in dead cells by measuring red fluorescence intensity at 1.15 to 2.30 uM measured at 15 days by EthD-III staining based fluorescence microscopic analysis; assay type: functional, cell-based; settings: dose 1.15-2.3 µM, time 15.0 day; method in brief: as §3
[19] = biological target: T1, 26S proteasome non-ATPase regulatory subunit 10 (Homo sapiens); experiment: Binding affinity to gankyrin (unknown origin) expressed in Escherichia coli BL21 (DE3) expression system assessed as formation of white precipitation of the compound at 1.5 uM
MDA-MB-231 [20] = experiment: Antitumor activity against human MDA-MB-231 cells tumor spheroids assessed as decrease in live cells by measuring green fluorescence intensity at 1.15 to 2.30 uM measured at 15 days by calcein AM staining based fluorescence microscopic analysis; assay type: functional, cell-based; settings: dose 1.15-2.3 µM, time 15.0 day; method in brief: as §3
MDA-MB-231 [21] = experiment: Antitumor activity in human MDA-MB-231 cells cultured as 3D spheroids assessed as fold decrease in spheroid volume at 2.30 uM measured up to 15 days by inverted microscopic analysis; assay type: functional; settings: dose 2.3 µM; time <= 15 day; method in brief: as §2
MDA-MB-231 [22] = experiment: Inhibition of gankyrin-proteasome protein-protein interaction in human MDA-MB-231 cells assessed as increase in Rb level at 0.30 to 2.50 uM measured after 48 hrs by Western blotting analysis; assay type: cell-based; settings: dose 0.3-2.5 µM; method in brief: as §4
MDA-MB-231 [23] = experiment: Antitumor activity in human MDA-MB-231 cells cultured as 3D spheroids assessed as fold decrease in spheroid volume at 1.15 uM measured up to 15 days by inverted microscopic analysis; assay type: functional; settings: time <= 15 day; method in brief: as §2
MDA-MB-231 [24] = experiment: Inhibition of colony formation in human MDA-MB-231 cells at 1.15 uM incubated for 48 hrs followed by replacement of fresh media every alternative day measured after 7 days by crystal violet staining based clonogenic assay relative to control; values are per cent of control; settings: MDA-MB-231, 216 h

COC(=O)c1ccc(-c2cn(CCCC(=O)Nc3ccc(C)cc3)nn2)cc1
IC50 (A549): > 100 µM | IC50 (MDA-MB-231 [1]): 2.7 µM

O=C(CCCn1cc(-c2ccc(C(F)(F)F)cc2)nn1)Nc1ccc(-c2ccccc2)cc1
fold change (FC) (MDA-MB-231 [2]): 2.3 | IC50 [3]: 1.1 µM | Activity (MDA-MB-231 [4]): Active | Activity (MDA-MB-231 [5]): Active | remaining at 1 h [6]: 60% | Activity (HuH-6 [7]): Active | fold change (FC) (MDA-MB-231 [8]): 3.2 | Activity [9]: Active | growth, % of control at 2 µM (MDA-MB-231 [10]): 46.3% | Activity [11]: Active | Activity (HuH-6 [12]): Active | IC50 (A549): 19.1 µM | Activity [13]: Active | Activity (MDA-MB-231 [14]): Active | Activity (MDA-MB-231 [15]): Active | IC50 (MDA-MB-231 [1]): 2 µM | Activity (MDA-MB-231 [16]): Active | IC50 at 72 h [17]: > 100 µM

COC(=O)c1ccc(-n2cc(CCCNC(=S)c3ccc(C)cc3)nn2)cc1
IC50 (A549): > 100 µM | IC50 (MDA-MB-231 [1]): 82.4 µM

COC(=O)c1ccc(-n2cc(CCCC(=O)Oc3ccc(C)cc3)nn2)cc1
IC50 (A549): > 100 µM | IC50 (MDA-MB-231 [1]): 55.1 µM

COC(=O)c1ccc(-n2cc(CCCNc3ccc(C)cc3)nn2)cc1
IC50 (A549): > 100 µM | IC50 (MDA-MB-231 [1]): 33 µM

COC(=O)c1ccc(-n2cc(CCCOC(=O)c3ccc(C)cc3)nn2)cc1
IC50 (A549): > 100 µM | IC50 (MDA-MB-231 [1]): > 100 µM

Cc1ccc(NC(=O)CCCn2cc(-c3ccc(C(F)(F)F)cc3)nn2)cc1
Activity (MDA-MB-231 [18]): Active | Activity [19]: Active | IC50 [3]: 3.1 µM | remaining at 1 h [6]: 84% | Activity (MDA-MB-231 [20]): Active | fold change (FC) (MDA-MB-231 [21]): 3.1 | Activity [9]: Active | IC50 (A549): 25 µM | Activity (MDA-MB-231 [22]): Active | Activity [13]: Active | fold change (FC) (MDA-MB-231 [23]): 2.6 | IC50 (MDA-MB-231 [1]): 2.3 µM | IC50 at 72 h [17]: > 100 µM | growth, % of control at 1.15 µM (MDA-MB-231 [24]): 75.3%

Cc1ccc(S(=O)(=O)OCCCc2cn(-c3ccc(C(F)(F)F)cc3)nn2)cc1
IC50 (A549): > 100 µM | IC50 (MDA-MB-231 [1]): > 100 µM

COC(=O)c1ccc(-n2cc(CCCOS(=O)(=O)c3ccc(-c4ccccc4)cc3)nn2)cc1
IC50 (A549): 57.3 µM | IC50 (MDA-MB-231 [1]): > 100 µM

COC(=O)c1ccc(-n2cc(CCCc3nnc(-c4ccc(C)cc4)[nH]3)nn2)cc1
IC50 (A549): 79.5 µM | IC50 (MDA-MB-231 [1]): 79.1 µM

COC(=O)c1ccc(-n2cc(CCCOc3ccc(C)cc3)nn2)cc1
IC50 (A549): > 100 µM | IC50 (MDA-MB-231 [1]): 14.2 µM

COC(=O)c1ccc(-n2cc(CCCC(=O)NS(=O)(=O)c3ccc(C)cc3)nn2)cc1
IC50 (A549): > 100 µM | IC50 (MDA-MB-231 [1]): > 100 µM

COC(=O)c1ccc(-n2cc(CCCn3nnc(-c4ccc(C)cc4)n3)nn2)cc1
IC50 (A549): > 100 µM | IC50 (MDA-MB-231 [1]): 36.5 µM

COC(=O)c1ccc(-c2nnn(CCCOS(=O)(=O)c3ccc(C)cc3)n2)cc1
IC50 (A549): > 100 µM | IC50 (MDA-MB-231 [1]): > 100 µM
